The species entered for data set [1] is Mus musculus. The data set can be described thus: Compound was evaluated for the dose required to inhibit the humoral response to 50% (immune activity). The class given is functional. The method, boiled down:
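Humoral response to EL4 in Balb/c mice measured as complement-dependent lysis titer of 51Cr-labeled EL4 cells by day-10 sera. Mice were given oral daily doses from day 0 to day 9 at several levels. ED50 was obtained by linear interpolation between the doses bracketing 50% inhibition of the control titer.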

The nature of data set [2]: Acid dissociation constant was determined. The class given is ADME. The method, boiled down: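 pKa by potentiometric titration in 2:1 dioxane-H2O (v/v) against 0.5 N NaOH; apparent pKa read as the pH at half-neutralization.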
For data set [3], the system named is Mus musculus. The data set can be described thus: Immunological activity in mice as the percentage of suppression of the cellular response to EI4 tumor cells at 10 mg/kg. Type of data set: functional. The gist of the method:
(§1)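 Balb/c mice, groups of 10, immunized ip on day 0 with 10^7 EL4 ascites tumor cells. Dosed orally 10 mg/kg once daily days 0-9, in water with a little NaOH (circa pH 8.5); saline controls. On day 10, spleen cells (1.5×10^7 viable) incubated with 51Cr-labeled EL4 cells (0.5×10^6) for 3 h at 37 °C in 10% CO2. Lysis corrected for spontaneous release; reported as % inhibition of control lysis.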

In data set [4] the test system is Mus musculus. The data set can be described thus: Compound was evaluated for immunological activity in mice as the percentage of suppression of the humoral response to EI4 tumor cells at 10 mg/kg, po. Type of data set: functional. The gist of the method: (§2)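 Balb/c mice, groups of 10, immunized ip on day 0 with 10^7 EL4 cells. Dosed orally 10 mg/kg once daily days 0-9, in water with a little NaOH (pH ~8.5); saline controls. Titer taken as the dilution giving 50% maximal lysis; reported as % inhibition of control titer.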

Data set [5] is filed under the species Mus musculus. The experiment in a line: Compound was evaluated for the dose required to inhibit the cellular response to 50% (immune activity). The class given is functional. The gist of the method:
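Cellular response to EL4 in Balb/c mice measured by spleen-cell lysis of 51Cr-labeled EL4 cells (3 h, 37 °C). Mice were given oral daily doses from day 0 to day 9 at several levels, tested up to 300 mg/kg. ED50 was obtained by linear interpolation between the doses giving above and below 50% inhibition.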

Data set [6] has as its system Mus musculus. The data set can be described thus: Compound was evaluated for immunological activity in mice as the percentage of suppression of the humoral response to EI4 tumor cells at 10 mg/kg, po; Data unreliable. The arrangement: dose 10 mg/kg. The class given is functional, organism-based. The method, boiled down:
as §2

The subject of data set [7] is Mus musculus. The experiment in a line: Compound was evaluated for immunological activity in mice as the percentage of suppression of the cellular response to EI4 tumor cells at 10 mg/kg, po. Type of data set: functional. The method, boiled down:
as §1

This is an account of results in ChEMBL document CHEMBL1121658, “Novel immunosuppressive agents. Potent immunological activity of some bensothiopyrano [4,3-c]pyrazol-3-ones” (J Med Chem, 1981).

As for `COc1ccc(-n2nc3c(c2O)CSc2ccccc2-3)cc1`, the ED50 in the data set filed under Mus musculus [1] was determined as 150 mg/kg; in the data set filed under Mus musculus [5], 240 mg/kg. In addition, the pKa in data set [2] was 7.76. The Suppression with Mus musculus [3] is -11%; in the data set with Mus musculus [4] it was -6%.

With `O=c1c2csc3ccccc3c-2nn1-c1ccc(Cl)cc1`, the Suppression in the data set with Mus musculus [3] was 63%; in the data set on Mus musculus [4], over 90%.

Turning to `Cc1ccc(-n2nc3c(c2O)CSc2ccccc2-3)cc1`, in data set [2], the pKa turned out to be 7.64. For the same molecule, the results for the Suppression in the data set on Mus musculus [3] and in the data set on Mus musculus [4] were 19% and 46%, respectively.

With `Oc1c2c(nn1-c1ccc(Cl)cc1)-c1ccccc1SC2`, the ED50 in the data set listed under Mus musculus [1] is 0.5 mg/kg; in the data set listed under Mus musculus [5], 2 mg/kg. In data set [2], this molecule yielded a pKa of 7.56. In addition, the Suppression with Mus musculus [3] and in the data set on Mus musculus [4] was over 90% throughout.

Consider `Oc1c2c(nn1-c1ccccc1)-c1ccccc1SC2`, for which the Suppression result in the data set with Mus musculus [6] is given as “Data unreliable”; with Mus musculus [3], 1%. For the same molecule, the ED50 in the data set filed under Mus musculus [1] was determined as 70 mg/kg; in the data set filed under Mus musculus [5] it was 130 mg/kg. Moreover, the pKa in data set [2] was found to be 7.48.

Consider `Oc1c2c(nn1-c1ccc(Cl)c(Cl)c1)-c1ccccc1SC2`, for which the ED50 in the data set listed under Mus musculus [1] amounted to 1 mg/kg; in the data set listed under Mus musculus [5] it was 3 mg/kg. In addition, the Suppression was 62% in the data set with Mus musculus [3] and 87% with Mus musculus [4].

Regarding `Oc1c2c(nn1-c1cccc(Cl)c1Cl)-c1ccccc1SC2`, in data set [2], the pKa came to 7.28. Further, the Suppression is 5% with Mus musculus [3] and 51% in the data set on Mus musculus [4].

On to `Oc1c2c(nn1Cc1ccccc1)-c1ccccc1SC2`, for which the Suppression with Mus musculus [3] is reported as -3%; in the data set with Mus musculus [4], 0%.

Regarding `Sc1ncnc2nc[nH]c12` [MERCAPTOPURINE ANHYDROUS], the Suppression in the data set on Mus musculus [3] stood at 63%; in the data set on Mus musculus [4], 52%.

`Oc1c2c(nn1-c1cc(Cl)cc(Cl)c1)-c1ccccc1SC2`: the median effective dose (ED50) in the data set listed under Mus musculus [1] came out at 8 mg/kg; in the data set listed under Mus musculus [5], 31 mg/kg. The Suppression was found to be 19% in the data set on Mus musculus [3] and 73% in the data set on Mus musculus [4].

For `Oc1c2c(nn1-c1c(Cl)cccc1Cl)-c1ccccc1SC2`, the Suppression in the data set with Mus musculus [3] turned out to be 1%; in the data set with Mus musculus [4], 4%.

In data set [2], `Oc1c2c(nn1-c1ccccc1Cl)-c1ccccc1SC2` returned a pKa of 7.74. Further, the values for the Suppression with Mus musculus [3] and in the data set with Mus musculus [4] were 8% and 45%, respectively.

For the molecule `O=P1(N(CCCl)CCCl)NCCCO1` (centres undefined) [CYCLOPHOSPHAMIDE ANHYDROUS], the Suppression is 52% in the data set with Mus musculus [3] and over 90% in the data set with Mus musculus [4].

As for `Oc1c2c(nn1-c1cccc(Cl)c1)-c1ccccc1SC2`, the figures for the ED50 in the data set listed under Mus musculus [1] and in the data set filed under Mus musculus [5] were 9 mg/kg and 45 mg/kg, respectively. For the same molecule, the Suppression is reported as 67% with Mus musculus [4] and 16% in the data set with Mus musculus [7].

Turning to `Oc1c2c(nn1-c1ccccn1)-c1ccccc1SC2`, the Suppression in the data set with Mus musculus [3] is recorded as 2%; with Mus musculus [4], -19%.

`Oc1[nH]nc2c1CSc1ccccc1-2`: the results for the Suppression result with Mus musculus [6] and in the data set with Mus musculus [3] were “Data unreliable” and 1%, respectively.

Turning to `Oc1c2c(nn1CC(F)(F)F)-c1ccccc1SC2`, the Suppression with Mus musculus [3] is recorded as -2%; in the data set with Mus musculus [4], 17%.

Turning to `Cn1nc2c(c1O)CSc1ccccc1-2`, the Suppression with Mus musculus [3] is given as 14%; in the data set with Mus musculus [4], -3%.

Take `Oc1c2c(nn1-c1ccc(Br)cc1)-c1ccccc1SC2`: the ED50 in the data set listed under Mus musculus [1] was 2 mg/kg; in the data set filed under Mus musculus [5] it was 3.3 mg/kg. The molecule further came in with a pKa in data set [2] of 7.13. Moreover, the figures for the Suppression in the data set on Mus musculus [3] and in the data set with Mus musculus [4] were 84% and over 90%, respectively.

Turning to `Oc1c2c(nn1-c1ccc(C(F)(F)F)cc1)-c1ccccc1SC2`, the ED50 in the data set listed under Mus musculus [1] was 6 mg/kg; in the data set listed under Mus musculus [5], 6.5 mg/kg. For the same molecule, the Suppression in the data set on Mus musculus [3] is recorded as 71%; in the data set with Mus musculus [4] it was over 90%.

On to `Oc1c2c(nn1-c1ccc(F)cc1)-c1ccccc1SC2`, for which the ED50 was determined as 3.3 mg/kg in the data set filed under Mus musculus [1] and 5.5 mg/kg in the data set listed under Mus musculus [5]. Further, the results for the Suppression in the data set on Mus musculus [3] and in the data set with Mus musculus [4] were 86% and over 90%, respectively.

As for `Oc1c2c(nn1-c1ccc(Cl)cc1Cl)-c1ccccc1SC2`, the Suppression in the data set on Mus musculus [3] was -4%; with Mus musculus [4] it was 20%.

Turning to `O=[N+]([O-])c1ccc(-n2nc3c(c2O)CSc2ccccc2-3)cc1`, the results for the Suppression result in the data set with Mus musculus [6] and in the data set with Mus musculus [3] were “Data unreliable” and 27%, respectively.

As to `Cn1cnc([N+](=O)[O-])c1Sc1ncnc2[nH]cnc12` [AZATHIOPRINE], the Suppression is -3% in the data set on Mus musculus [3] and 6% in the data set on Mus musculus [4].

Turning to `CS(=O)(=O)c1ccc(-n2nc3c(c2O)CSc2ccccc2-3)cc1`, the 50% effective dose (ED50) is 170 mg/kg in the data set listed under Mus musculus [1] and over 300 mg/kg in the data set listed under Mus musculus [5]. Moreover, the figures for the Suppression in the data set on Mus musculus [3] and with Mus musculus [4] were 1% and 28%, respectively.

Turning to `[O-][S+]1Cc2c(nn(-c3ccc(Cl)cc3)c2O)-c2ccccc21` (centres undefined), the Suppression with Mus musculus [3] and in the data set on Mus musculus [4] was over 90% in each case.
